Tn7 DDE FP: DD(E)-Tn7 binding inhibition, primary FP screen | inhibition, % at 8.3 µM | FP displacement of FITC-Tn7 peptide from fibrin DD(E); 0% = median of compound wells per plate | 370,000 compounds, 0.13% hits | AID 720508 | P02675;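 active = inhibition above the mean of compounds falling within the control limits plus 3 SD of them, cut at about 14% in these data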;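 note: 0% = plate median of compound wells and 100% = 10 µM Aha-Tn7 peptide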
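system = human fibrin DD(E) protein | quantity = DD(E) 2 µM final | medium = Tris/NaCl/CaCl2 buffer, pH 7.8 | also added = labelled Tn7 tracer, 0.1 µM | compound dosing = single point at 8.3 µM | timing = compound with protein 10 min, then 3 h after probe, room temperature | signal = FP measurement | benchmarks = Aha-Tn7 high control | repeats = one replicate per compound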
ABHD4 inh: inhibitors of mouse ABHD4; Q8VD66; purified mABHD4, FP-Rh probe fluorescence polarization; inhibition, % at 8.92 µM; 370,000 compounds, 0.54% hits; AID 720543;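 active = inhibition exceeding the mean over every tested compound plus 3 SD, cut at about 30% in these data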;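 note: 0% = plate median of compound wells and 100% = S159A mutant with DMSO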
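System: mouse ABHD4 enzyme, wild type / Medium: HEPES pH 7.0, NaCl, Pluronic buffer / Reagent: FP-Rh activity-based fluorescent probe / Control set: S159A mutant high control, sample median low control / Detection: fluorescence polarization with parallel and perpendicular emission, 525/598 nm / Schedule: 45 min + 60 min at 25 °C / Compound dosing: 8.92 µM, single dose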
TCR-CD3 inh: inhibitors of human TCR-CD3 interaction; 360,000 compounds, 0.37% hits; inhibition, % at 9.4 µM; TAMRA-labeled TCR probe fluorescence, biochemical; AID 651800;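 note: recombinant mutant TCR 2C K166C tagged with TAMRA read by polarization; 0% = receptor in buffer alone and 100% = receptor with positive control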
HTRA1 inh: HTRA1 (human) protease inhibition; recombinant HTRA1, FP-rhodamine activity-based probe, fluorescence polarization; inhibition, % at 5.96 µM; 340,000 compounds, 0.5% hits; AID 504803; in the data active = inhibition above about 36%;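 note: 0% = enzyme with DMSO and 100% = wells lacking enzyme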
Target sequence (Q92743 whole entry, looked up): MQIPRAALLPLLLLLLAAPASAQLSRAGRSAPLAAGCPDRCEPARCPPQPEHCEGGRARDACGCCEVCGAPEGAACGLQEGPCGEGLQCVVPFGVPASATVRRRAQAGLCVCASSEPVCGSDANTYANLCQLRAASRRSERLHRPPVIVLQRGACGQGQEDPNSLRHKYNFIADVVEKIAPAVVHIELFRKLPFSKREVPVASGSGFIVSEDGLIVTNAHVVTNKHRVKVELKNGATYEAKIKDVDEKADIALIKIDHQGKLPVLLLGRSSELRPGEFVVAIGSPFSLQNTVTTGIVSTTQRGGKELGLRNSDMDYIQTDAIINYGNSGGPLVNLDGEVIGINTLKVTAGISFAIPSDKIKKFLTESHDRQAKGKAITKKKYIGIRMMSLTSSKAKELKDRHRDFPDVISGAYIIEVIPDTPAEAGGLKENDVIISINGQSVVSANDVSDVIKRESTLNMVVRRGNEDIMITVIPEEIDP
Tn6 DDE FP: DD(E)-Tn6 binding inhibition, primary FP screen; inhibition, % at 8.3 µM; 370,000 compounds, 0.21% hits; Fibrin DD(E) TRITC-Tn6 fluorescence polarization displacement;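 active = inhibition above a per-campaign cutoff: mean of compounds within control limits plus 3 SD, cut at about 15% in these data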;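 note: 0% = median of all compound wells on the plate and 100% = blocking peptide control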
BSA probe FL: counter-screen for TCR-CD3 interaction inhibitors: BSA probe; shares compounds with TCR-CD3 inh; TAMRA-labeled BSA probe fluorescence counterscreen; inhibition, % at 9.4 µM; 1,200 compounds, 10% hits; AID 652035; in the data active = inhibition above about 23%;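 note: 0% = buffer low control and 100% = reference high control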
TCR-CD3 inh conf: confirmation of human TCR-CD3 interaction inhibitors. shares compounds with TCR-CD3 inh. TAMRA-labeled TCR probe fluorescence binding assay. inhibition, % at 9.4 µM. 1,200 compounds, 48% hits
DDE Tn6 FP ctr: counter-screen for inhibitors of Tn6 peptide binding to fibrin DD(E) | shares compounds with Tn6 DDE FP | TRITC-Tn6 fluorescence polarization displacement; 0% = median of compound wells, not DMSO | inhibition, % at 8.3 µM | 680 compounds, 2% hits | AID 720621;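 active = inhibition above the mean of test compounds lying between the control limits plus 3 SD of those, cut at about 14% in these data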;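 note: 0% = median of compound wells and 100% = wells with Aha-Tn7 blocking peptide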
Tn6 DDE conf: confirmation of inhibitors of Tn6 binding to human fibrin DD(E). shares compounds with Tn6 DDE FP. 680 compounds, 10% hits. FP displacement of TRITC-Tn6 peptide from DD(E); 0% = per-plate median of test wells. inhibition, % at 8.3 µM;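 active = inhibition above the mean of compounds lying within the control limits plus 3 SD, cut at about 16% in these data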;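 note: 100% = high control wells holding a competing inhibitor peptide at 10 µM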
mABHD4 conf: ABHD4 (mouse) inhibition, FP confirmation | shares compounds with ABHD4 inh | purified mABHD4, FP-Rh probe fluorescence polarization | inhibition, % at 8.92 µM | 1,800 compounds, 55% hits | AID 720658;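 active = mean inhibition across replicates above the hit cutoff set in the primary screen, cut at about 30% in these data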;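 note: 0% = wild-type ABHD4 with DMSO and 100% = catalytically dead S159A mutant with DMSO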
The depositor's hits bear a star. In the library only some 1.3% were active in any assay of this set; here they are far more common. Cut-off read from the data, not from the text of the source, unless noted: active = inhibition above about 19%; inactive = the rest.

`CCOc1ccc(CC(=O)NCc2ccc3c(c2)cc(C)n3C)cc1` gave Tn7 DDE FP 2.2, ABHD4 inh 15.6, TCR-CD3 inh 30.9*, HTRA1 inh -10.9, Tn6 DDE FP 44.9*, BSA probe FL 1.0, TCR-CD3 inh conf 3.3, DDE Tn6 FP ctr 3.0 and Tn6 DDE conf 0.4.
`O=C(NCCc1ccc(Cl)cc1)C1CCCN1C(=O)Nc1ccc(F)cc1` (stereo unspecified) gave Tn7 DDE FP -2.9, ABHD4 inh 7.7, TCR-CD3 inh -1.4, HTRA1 inh -2.4 and Tn6 DDE FP -5.5.
`C[C@@H]1CN([C@@H](C)CO)C(=O)Cc2cc(NC(=O)Nc3ccc(C(F)(F)F)cc3)ccc2O[C@@H]1CN(C)S(=O)(=O)c1ccc(Cl)cc1` gave Tn7 DDE FP -0.3, ABHD4 inh -91.2, TCR-CD3 inh 48.0*, HTRA1 inh -154.8, Tn6 DDE FP 32.2*, BSA probe FL 13.5, TCR-CD3 inh conf 25.8*, DDE Tn6 FP ctr 0.1 and Tn6 DDE conf 11.8.
COc1cc([N+](=O)[O-])ccc1NC(=S)Nc1cccc(C(=O)O)c1 was read as Tn7 DDE FP 1.6, ABHD4 inh 2.2, TCR-CD3 inh 1.0, HTRA1 inh 1.2 and Tn6 DDE FP -2.3.
COc1cc(/C=C\C(=O)NCc2ccc3c(c2)cc(C)n3C)cc(OC)c1OC was read as Tn7 DDE FP -8.0, ABHD4 inh 3.6, TCR-CD3 inh 31.2*, HTRA1 inh -7.9, Tn6 DDE FP 22.2*, BSA probe FL -1.0, TCR-CD3 inh conf -0.6, DDE Tn6 FP ctr 9.9 and Tn6 DDE conf 4.6.
Screening O=c1c(O)c(-c2cc(O)c(O)c(O)c2)oc2cc(O)cc(O)c12 returned Tn7 DDE FP -1.1, ABHD4 inh 42.4*, TCR-CD3 inh 28.7*, HTRA1 inh 17.1, Tn6 DDE FP -1.2, BSA probe FL -9.5, TCR-CD3 inh conf 45.0* and mABHD4 conf 48.1*.
Screening Clc1ccccc1N=Nc1ccccn1 returned Tn7 DDE FP 9.9, ABHD4 inh 41.0*, TCR-CD3 inh 27.6*, HTRA1 inh 26.8, Tn6 DDE FP 13.5, BSA probe FL 8.1, TCR-CD3 inh conf 12.9 and mABHD4 conf 5.2.
Screening COCCn1c(SC(C)C(=O)Nc2ccc(Cl)cn2)nnc1-c1ccncc1 (stereo unspecified) returned Tn7 DDE FP -5.0, ABHD4 inh 4.5, TCR-CD3 inh -2.1, HTRA1 inh 4.0 and Tn6 DDE FP -6.8.
`COCCN(C(=O)COC(=O)c1cc2c(s1)CCC2)c1c(N)n(Cc2ccccc2)c(=O)[nH]c1=O` gave Tn7 DDE FP -7.2, ABHD4 inh 20.0, TCR-CD3 inh 26.5*, HTRA1 inh 7.0, Tn6 DDE FP 0.4, BSA probe FL -14.8 and TCR-CD3 inh conf 37.2*.
Oc1cccc(CN2CCN(c3ncc(Cc4ccccc4)cn3)CC2)c1 was read as Tn7 DDE FP -5.5, ABHD4 inh -6.1, TCR-CD3 inh 8.9 and Tn6 DDE FP -2.0.
`Cc1cc(O)ccc1N/C=C1\CCCC1=O` gave Tn7 DDE FP -1.2, ABHD4 inh 69.1*, TCR-CD3 inh 33.7*, HTRA1 inh 31.5, Tn6 DDE FP 29.6*, BSA probe FL 3.0, TCR-CD3 inh conf 2.8, DDE Tn6 FP ctr 2.9, Tn6 DDE conf -2.1 and mABHD4 conf 17.2.
For Cc1ccc2c(Cl)c(C(=O)NCC3CCCO3)sc2c1 (stereo unspecified) the results were Tn7 DDE FP 4.6, ABHD4 inh -2.8, TCR-CD3 inh -3.1, HTRA1 inh -9.5 and Tn6 DDE FP -0.8.
Screening O=C(CSc1nnc(-c2ccco2)c(-c2ccco2)n1)c1ccccc1 returned Tn7 DDE FP 0.1, ABHD4 inh 45.8*, TCR-CD3 inh 34.7*, HTRA1 inh 27.0, Tn6 DDE FP -3.1, BSA probe FL -15.8, TCR-CD3 inh conf 18.9* and mABHD4 conf 17.3.
For COc1cc(/C=C(\C#N)c2nc3ccccc3[nH]2)c([N+](=O)[O-])cc1OCc1ccccc1 the results were Tn7 DDE FP -0.8, ABHD4 inh 14.7, TCR-CD3 inh 4.6, HTRA1 inh -29.4 and Tn6 DDE FP -12.1.
Screening CCC1=C(OC(=O)N(CC)CC)N2C(=O)OC(=NCC3CC3)[C@]2(C)[C@H]2C1=CC[C@H]1C(=O)N(C)C(=O)[C@H]12 returned Tn7 DDE FP 2.5, ABHD4 inh -3.9, TCR-CD3 inh -0.2, HTRA1 inh -4.0 and Tn6 DDE FP 1.1.
`O=C(NNC(=O)c1ccccc1[N+](=O)[O-])c1ccc(NC(=O)c2ccccc2)cc1` gave Tn7 DDE FP -1.0, ABHD4 inh 2.1, TCR-CD3 inh 5.5, HTRA1 inh -5.0 and Tn6 DDE FP 5.0.
For COc1ccccc1NS(=O)(=O)c1cccc(NC(=O)Nc2cccc(Cl)c2)c1 the results were Tn7 DDE FP 4.9, ABHD4 inh -164.1, TCR-CD3 inh 36.0*, HTRA1 inh -168.0, Tn6 DDE FP 43.4*, BSA probe FL 8.5, TCR-CD3 inh conf 13.9, DDE Tn6 FP ctr 8.7 and Tn6 DDE conf 16.7*.
`COC(=O)C1CC(=O)N(c2ccc(OCc3ccccc3Cl)cc2)C1` (stereo unspecified) gave Tn7 DDE FP -0.7, ABHD4 inh -2.3, TCR-CD3 inh -1.1, HTRA1 inh -3.3 and Tn6 DDE FP 9.5.
CCN(CC)S(=O)(=O)c1ccc(NC(=O)COC(=O)c2ccc(NC(=O)CC#N)cc2)cc1 was read as Tn7 DDE FP -9.4, ABHD4 inh 12.1, TCR-CD3 inh 19.7*, HTRA1 inh -24.4, Tn6 DDE FP 0.0, BSA probe FL -3.2 and TCR-CD3 inh conf -0.2.
For COc1ccccc1C(=O)NCCC(=O)NNC(=O)c1ccccc1O the results were Tn7 DDE FP -9.9, ABHD4 inh 7.9, TCR-CD3 inh 45.0*, HTRA1 inh -4.5, Tn6 DDE FP -1.2, BSA probe FL -15.9 and TCR-CD3 inh conf 30.3*.
CSCCC(C(=O)Nc1c(C)cccc1C)n1c(COc2ccc(C)cc2)nc2ccccc21 (stereo unspecified) was read as Tn7 DDE FP -4.8, ABHD4 inh -14.3, TCR-CD3 inh 6.0 and Tn6 DDE FP -10.7.
CCC(=O)N1CCc2cc(S(=O)(=O)NCCC(=O)NCc3ccccc3Cl)ccc21 was read as Tn7 DDE FP -6.2, ABHD4 inh 7.8, TCR-CD3 inh 0.5, HTRA1 inh 1.8 and Tn6 DDE FP 1.8.

Bioassay records deposited in PubChem by The Scripps Research Institute Molecular Screening Center.
